Data set [1] can be described thus: folding enthalpy; higher = less favourable; fluorescence melt of hairpins on a sequencing array, two-state fit. The settings on record: sodium 0.088 M. The procedure, abridged:
(§1)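 Folding enthalpy and melting temperature were estimated with bootstrapped two-state fits and combined across four replicates by inverse-variance weighting, with fitted temperatures raised by 9.35 °C to match UV melts. The data were Cy3 fluorescence of library hairpins, with annealed Cy3 and quencher oligos, on a sequenced MiSeq flow cell in 50 mM Na-HEPES pH 8.0, 25 mM NaCl, imaged in 2.5 °C steps up to 60 °C and normalised to pre-quench Cy3 and control constructs.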

Data set [2] can be described thus: melting temperature; fluorescence melt of hairpins on a sequencing array, two-state fit, raised by 9.35 °C to match UV melts. Conditions: sodium 0.088 M. The method, boiled down: as §1

Consider GGCCGTGGAAACATGGCC ((((.((....)).)))), for which the folding enthalpy in data set [1] was -44.6 kcal/mol. The Tm in data set [2] turned out to be 61.8 °C.
The like results for GACATGGAAACATGTC ((((((....)))))) were, in that order, -38.2 kcal/mol and 56 °C.
The like results for GGTGTAGGAAACTACACC (((((((....))))))) were, in that order, -44.8 kcal/mol and 60.4 °C.
Consider GAACGCGGAAACGCGTCC (.(((((....))))).), for which, in data set [1], the folding enthalpy is -9.64 kcal/mol. Moreover, in data set [2], the Tm was found to be 47.8 °C.
For GGAAGCGAAAGCTGTCC ((((((....))).))), in that order: -14.5 kcal/mol and 47.4 °C.
As to GGCAAAGGAAACTTTACC ((.((((....)))).)), the folding enthalpy in data set [1] is -27.4 kcal/mol. The Tm in data set [2] turned out to be 30.1 °C.
For GTTACGCGAAAGCGAAAC (((.(((....))).))), in that order: -23.5 kcal/mol and 51.1 °C.
GCCCTACGAAAGTATGGC (((.(((....))).))): the folding enthalpy in data set [1] is -34.3 kcal/mol. The Tm in data set [2] stood at 49 °C.
The like results for GAATTTGGAAACAAATTC (((((((....))))))) were, in that order, -45.1 kcal/mol and 52 °C.
For GCACGCGAAAGCGCTTGC ((((((....)))..))), in that order: -13.3 kcal/mol and 42.8 °C.
For CGAAGCGGAAACGCGTCG (((.(((....))).))), in that order: -29.1 kcal/mol and 55.1 °C.
GGCGACGAAAGTCTGGCC ((((((....)))..))): in data set [1], the folding enthalpy is -23.3 kcal/mol. Also, in data set [2], the Tm amounted to 53.7 °C.
In the case of CAATCCGAAAGGCTTG (((.((....)).))), the folding enthalpy in data set [1] was -17 kcal/mol. In addition, the Tm in data set [2] was found to be 34.7 °C.
For GCCTACTCGAAAGAGGGC (((..(((....)))))), in data set [1], the folding enthalpy was -26.4 kcal/mol. Moreover, the Tm in data set [2] worked out at 44.1 °C.
GAGAGGACGAAAGTCCTC (((..(((....)))))): the folding enthalpy in data set [1] is -8.73 kcal/mol. In data set [2], the Tm was found to be 60.8 °C.
Consider GCTAGGCGAAAGCCCGGC ((..(((....)))..)), for which the folding enthalpy in data set [1] was -16.9 kcal/mol. The Tm in data set [2] was 45.6 °C.
With GCTTGGCGAAAGCAACGC ((.(.((....)).).)), in data set [1], the folding enthalpy was -10.5 kcal/mol. The Tm in data set [2] was 33.5 °C.
The like results for GCGCTGCGAAAGCTACGC (((..((....))..))) were, in that order, -23 kcal/mol and 55.8 °C.
With GTTCTTCCGAAAGGAAAC (((..(((....)))))), the folding enthalpy in data set [1] was -13.6 kcal/mol. In addition, in data set [2], the Tm is 27.5 °C.
For GCCCACCGAAAGGTAGGC (((.(((....))).))), in that order: -38 kcal/mol and 55.5 °C.
The like results for GCGGTGCGAAAGCCCGGC ((.(.((....)).).)) were, in that order, -12.4 kcal/mol and 61.7 °C.
For GCGGATCGAAAGATACGC (((.(((....))).))), the folding enthalpy in data set [1] was -40.3 kcal/mol. For the same sequence, the Tm in data set [2] was found to be 68.7 °C.
The like results for GCGGGTTGCCGC ((((....)))) were, in that order, -19.8 kcal/mol and 57.2 °C.
As to GCAATGCGAAAGCCTTGC ((((.((....)).)))), the folding enthalpy in data set [1] is -27.6 kcal/mol. The Tm in data set [2] came to 53.9 °C.
The like results for GATCATAGGCATGATC ((((((....)))))) were, in that order, -32.4 kcal/mol and 48.5 °C.
For CTAATGAAAATTAG (((((....))))), in that order: -7.43 kcal/mol and 26 °C.
The like results for GACGTGCCGAAAGGCGTC (((..(((....)))))) were, in that order, -13.3 kcal/mol and 46.8 °C.
On to GCAGACCGAAAGGTGTGC (((.(((....))).))), for which the folding enthalpy in data set [1] was -35.8 kcal/mol. The Tm in data set [2] was determined as 63 °C.
On to GACGGAGCGAAAGCTGTC (((..(((....)))))), for which, in data set [1], the folding enthalpy is -18.9 kcal/mol. In data set [2], the Tm came out at 41.8 °C.
On to GTGGAGACGAAAGTCCAC (((..(((....)))))), for which the folding enthalpy in data set [1] was -22.8 kcal/mol. Further, the Tm in data set [2] turned out to be 47.6 °C.
Regarding GGAGGTCCGAAAGGATCC (((..(((....)))))), in data set [1], the folding enthalpy was -12 kcal/mol. Besides, the Tm in data set [2] was found to be 38.3 °C.
For the sequence GATCCGCCTGCGGATC ((((((....)))))), the folding enthalpy in data set [1] is -40.3 kcal/mol. The Tm in data set [2] amounted to 69.2 °C.
Consider GTTGTCCGAAAGGATAAC (((.(((....))).))), for which the folding enthalpy in data set [1] is -44.9 kcal/mol. Further, the Tm in data set [2] worked out at 51.9 °C.
As to GTCCATCGAAAGATCGAC (((.(((....))).))), in data set [1], the folding enthalpy was -31 kcal/mol. In addition, in data set [2], the Tm stood at 35.5 °C.
For GAACGAGCGAAAGCTTTC (((..(((....)))))), the folding enthalpy in data set [1] was -8.11 kcal/mol. The Tm in data set [2] worked out at 23.9 °C.
The like results for GTGAACGAAAGTTCCCAC ((((((....)))..))) were, in that order, -10.9 kcal/mol and 29.7 °C.
For GATCCTATAGAGGATC ((((((....)))))), in that order: -28.9 kcal/mol and 50.4 °C.

The values are drawn from the array DNA melting data of Ke et al. (doi:10.1101/2024.01.08.574731).
